According to article PMC7059553 (Science translational medicine, 2018):
Where two headings read alike, the source gives them in different places.

Columns and labels:
[1] = tested on: human TXNRD1 versus human TXNRD2; assay: Inhibition of human TXNRD1 versus human TXNRD2 with DTNB as substrate; format: biochemical; details: human recombinant enzymes
Outline: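 Human recombinant TXNRD1 and TXNRD2 were assayed with DTNB as substrate, with activity read by absorbance change. TXNRD1 buffer was 50 mM Tris pH 7.5, 2 mM EDTA and 0.1 mg/mL BSA. Compounds were in DMSO. Results were normalized to DMSO and no-enzyme controls. Triplicates, mean ± SEM.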

HCT116 cells [2] = assay: Mitochondrial respiration, Seahorse assay; format: cell-based, human
SCID mice = assay: Single dose escalation toxicity study; details: mouse, in vivo, iv
[3] = tested on: primary human fibroblasts, primary keratinocytes, CCD841 colon epithelial cells; format: cell-based
[4] = tested on: A549 lung carcinoma cells and MEFs; format: cell-based, human, mouse; details: for sensitivity of MEFs with the Txnrd1 gene deleted: Txnrd1 -/- vs Txnrd1 fl/fl MEFs
[5] = tested on: JNK and p38 phosphorylation in FaDu cells; assay: Western blot of JNK and p38 phosphorylation; format: cell-based, human; details: FaDu cells treated for 6 hours
FaDu cells [6] = format: cell-based, human
FaDu cells [7] = assay: Cellular GSH concentrations; format: cell-based, human; details: 6 hours at 10×IC50
[8] = tested on: FaDu cell xenografts in SCID mice; assay: [18F]-FDG PET study of FaDu xenografts; format: in vivo, mouse; details: 5 mg/kg i.p. once daily
Outline: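 Male SCID mice carried FaDu xenografts (1×10^6 cells); baseline scan at day 11, with food removed. Isoflurane anaesthesia on a 37 °C pad. [18F]-FDG i.v., 60-min 3D acquisition. Treatment was i.p. once daily (n=8) or vehicle (n=9), rescanned on day 3. SUVmean was taken over ROIs ≥1.8×10^5 Bq/mL, and day 3 was compared with day 0 by paired t-test.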

GPX1 = target: T1, GPX1 (Homo sapiens, UniProt P07203); assay: GPX1 inhibition; format: biochemical
T1 sequence (P07203 1-203): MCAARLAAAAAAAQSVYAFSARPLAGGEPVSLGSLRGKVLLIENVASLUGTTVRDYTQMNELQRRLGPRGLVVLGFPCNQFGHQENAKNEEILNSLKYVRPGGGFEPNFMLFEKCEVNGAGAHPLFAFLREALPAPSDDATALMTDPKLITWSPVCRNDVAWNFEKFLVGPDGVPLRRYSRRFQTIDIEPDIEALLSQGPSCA

TXNRD1 [9] = target: T2, TXNRD1 (Rattus norvegicus, UniProt O89049); assay: SecTRAP activity; format: biochemical
T2 sequence (O89049 1-499): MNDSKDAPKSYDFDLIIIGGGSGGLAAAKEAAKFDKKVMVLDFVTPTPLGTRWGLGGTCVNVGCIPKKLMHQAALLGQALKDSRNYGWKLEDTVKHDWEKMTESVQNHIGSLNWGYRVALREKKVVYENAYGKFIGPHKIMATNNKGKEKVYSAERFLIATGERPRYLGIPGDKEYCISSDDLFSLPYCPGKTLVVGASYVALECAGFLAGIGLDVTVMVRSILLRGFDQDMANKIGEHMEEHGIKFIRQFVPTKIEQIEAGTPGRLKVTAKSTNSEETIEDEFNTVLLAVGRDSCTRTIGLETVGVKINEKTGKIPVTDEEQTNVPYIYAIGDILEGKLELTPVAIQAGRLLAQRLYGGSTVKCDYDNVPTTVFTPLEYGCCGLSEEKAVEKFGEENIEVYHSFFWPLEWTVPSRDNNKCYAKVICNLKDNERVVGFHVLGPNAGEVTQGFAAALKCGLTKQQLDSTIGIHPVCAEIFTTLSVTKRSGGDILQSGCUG

TXNRD1 [10] = target: T2, TXNRD1; format: binding
[11] = tested on: FaDu cell xenografts in SCID mice; assay: Repeated dose study in FaDu xenograft-bearing mice; format: in vivo; details: twice a day i.v., 10 mg/kg TRi-1, 15 mg/kg TRi-2 or 10 mg/kg auranofin; for FaDu xenograft tumor growth: four days
[12] = tested on: PyMT-MMTV mice mammary tumors; assay: PyMT-MMTV tumor low frequency dosing study; format: in vivo; details: for tumor growth in PyMT-MMTV mice: three weeks; for tumor volumes compared to vehicle controls: mice surviving 20–22 days, p<0.05
TXNRD1 [13] = target: T2, TXNRD1; assay: Reversibility of TXNRD1 inhibition; format: biochemical
FaDu cells [14] = assay: Cellular H2O2 production, Amplex red assay; format: cell-based, human
Outline: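 FaDu cells were grown at 37 °C, 5% CO2 in medium with 10% FBS, 2 mM L-glutamine and 100 μg/mL penicillin/streptomycin. Tests used medium with 10% FBS plus 25 nM sodium selenite. Compound was given in DMSO (0.01% final) across a concentration range or over a time course. H2O2 was read by Amplex red. Runs were in triplicate, shown as mean ± SEM.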

HCT116 cells [15] = assay: Cytotoxicity in HCT116 subclones with altered p53 status or BCL-2 overexpression; format: cell-based, human; details: subclones of HCT116 cells
[16] = tested on: MDA-MB-231 xenografts in athymic mice; assay: MDA-MB-231 orthotopic xenograft efficacy study; format: in vivo; details: for MDA-MB-231 xenograft tumor growth: 22 days, p<0.0001 vs vehicle
[17] = Liver microsome stability; format: in vitro ADME
[18] = tested on: cellular TXNRD activity in FaDu cells; assay: Cellular TXNRD activity, insulin-endpoint assay; format: cell-based, human; details: 3 hours of compound exposure
FaDu cells [19] = assay: Cytotoxicity towards FaDu cells, 72 hours; format: cell-based, human; details: 72 hours of incubation
Outline: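 Viability of FaDu cells after 72 h with test compound, in medium with 10% FBS and 25 nM sodium selenite, at 37 °C and 5% CO2. DMSO vehicle at 0.01% final. Run in triplicate and reported as mean ± SEM.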

NCI-60 cell panel = details: read-out: average growth inhibition to 50% (GI50); average over NCI-60 cell panel, screened previously; ref https://dtp.cancer.gov, NSC351105 (TRi-2) and NSC321521 (auranofin); cited from earlier work
human cancer cell lines = format: cell-based
FaDu cells [20] = format: cell-based, human; remark: listed apart in the source
[21] = HCT116 cells, 30-minute or 5-hour exposure
[22] = i.p. twice a week, TRi-1 5 mg/kg, auranofin 10 mg/kg

| SMILES | ATP-coupled basal respiration (HCT116 cells [2]; [21]) | potency against non-cancerous cells compared to cancer cell lines [3] | cytotoxicity towards MEF cells versus A549 cells [4] | sensitivity of MEFs with the Txnrd1 gene deleted [4] | JNK and p38 phosphorylation [5] | effect of GSH depletion with BSO on cytotoxicity (FaDu cells [6]) | effect on cellular GSH concentrations (FaDu cells [7]) | less efficient in inhibiting GPX1 than TXNRD1 (GPX1) | thermal stability of NADPH-reduced TXNRD1 upon incubation with compound (TXNRD1 [10]) | toxicity and mouse weight in repeated dose study [11] | FaDu xenograft tumor growth [11] | tumor growth in PyMT-MMTV mice [12, 22] | tumor volumes compared to vehicle controls [12] | cellular H2O2 production (FaDu cells [14]) | resistance upon altered p53 status or BCL-2 overexpression (HCT116 cells [15]) | metabolism in liver microsomes [17] | further results |
| --- | --- | --- | --- | --- | --- | --- | --- | --- | --- | --- | --- | --- | --- | --- | --- | --- | --- |
| COc1ccc([N+](=O)[O-])c(S(=O)(=O)c2ccc(Cl)cc2)n1 [TRi-1] | lacked effects on basal respiration | reduced potency | preferentially toxic towards the A549 cells | additional resistance | efficiently activated JNK and p38 phosphorylation | enhanced the cytotoxicity | no effect on cellular GSH concentrations | over 1000 fold | stability was increased | no signs of overt toxicity or changes in mouse weight | decreased tumor growth compared to vehicle controls within four days | impaired tumor growth | significantly smaller compared to the vehicle controls | increased cellular H2O2 production | no apparent resistance | rather rapid metabolism | specificity for TXNRD1 compared to inhibition of TXNRD2 [1]: 5- to 10 fold; maximal respiratory capacity (HCT116 cells [2]; [21]): little effect on maximal respiratory capacity; highest administrable dose tolerated without overt signs of toxicity (SCID mice): 10 mg/kg; activated caspase-3 staining in excised xenografts ([8]; between days three and four): increased staining for activated caspase-3; [18F]-FDG uptake in viable parts of the tumors ([8]; day 3 vs day 0): markedly decreased; SecTRAP formation (NADPH-dependent redox cycling with juglone) (TXNRD1 [9]; after inhibition of normal TXNRD1 activity and desalting): maintained substantial NADPH-dependent redox cycling with juglone; mode of TXNRD1 inhibition (TXNRD1 [13]; with or without NADPH, before and after desalting): irreversibly inhibit TXNRD1 in an NADPH-dependent manner; MDA-MB-231 xenograft tumor growth ([16]; 10 mg/kg i.p.): significantly decreased compared to the vehicle controls; complete tumor regression ([16]; 10 mg/kg i.p., n=12): one tumor in the TRi-1 i.p. group completely regressing; systemic toxicity in MDA-MB-231 xenograft study ([16]; 10 mg/kg i.v. or i.p.): no signs of overt systemic toxicity; MDA-MB-231 xenograft tumor growth ([16]; 10 mg/kg i.v.): significantly decreased compared to the vehicle controls; inhibition of cellular TXNRD activity [18]: equal or greater potency compared to that of auranofin |
| COc1cccc(S(=O)(=O)c2ccc(Cl)cc2)n1 [TRi-62] | – | – | – | – | – | – | – | – | – | – | – | – | – | – | – | – | cytotoxicity towards FaDu cells (FaDu cells [19]): loss of cytotoxicity |
| CC(=O)OC[C@H]1O[C@@H]([S-])[C@H](OC(C)=O)[C@@H](OC(C)=O)[C@@H]1OC(C)=O.CCP(CC)CC.[Au+] [auranofin, reference compound] | deteriorated ATP-coupled respiration | only displayed lower potency against the CDD841 cells | similarly cytotoxic towards these two cell types | minimally affected | did not activate JNK and p38 phosphorylation as robustly | enhanced the cytotoxicity | lowered GSH | over 1000 fold | not with TRi-2 or auranofin | no signs of overt toxicity or changes in mouse weight | decreased tumor growth compared to vehicle controls within four days | impaired tumor growth | significantly smaller compared to the vehicle controls | increased cellular H2O2 production | no apparent resistance | rather rapid metabolism | TXNRD1 versus TXNRD2 inhibition profile [1]: pan-TXNRD inhibitor; maximal respiratory capacity (HCT116 cells [2]): impaired maximal respiratory capacity; GI50 (NCI-60 cell panel): 760 nM; cytotoxic potency, side-by-side comparison (human cancer cell lines): on average more potent than TRi-1; GPX1 inhibition (GPX1; preincubated with GPX1 in the absence of GSH, high concentrations): moderate inhibition; SecTRAP formation (NADPH-dependent redox cycling with juglone) (TXNRD1 [9]): maintained substantial NADPH-dependent redox cycling with juglone; cytotoxicity in colony-forming assay (FaDu cells [20]): more cytotoxic than TRi-1; survival during observation [12, 22]: two mice in the auranofin group had to be sacrificed due to poor health; mode of TXNRD1 inhibition (TXNRD1 [13]): irreversibly inhibit TXNRD1 in an NADPH-dependent manner |
